The source made the active and inactive calls.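 How the source made its calls, unless noted: active means viability at or below 30% in both replicate assays; inconclusive means viability at or below 30% in just one of the two assays; inactive means the rest.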
Experiments:
[1] = Her2 expression decrease, cell viability multiplex – SKBR3 breast tumor cells, AlphaScreen, ATP viability, primary screen (AID 461;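 active means Her2 level under about 52% in both replicate screens, with viability over 70% of control, limit read from the data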;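 on Her2 level: lower value means less Her2 protein in the cells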;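 on viability: percent of carrier control wells set as 100% viability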); conditions: SKBR3 Her2 protein level, 18-24 h, measured here: SKBR3 viability, ATP luminescence, at 10 µM
[2] = molecular target: Receptor tyrosine-protein kinase erbB-2 (Homo sapiens) (UniProt P04626); test: as above; conditions: 18-24 h, at 10 µM, stronger effect = lower value
[3] = reduced viability of SK-BR-3 breast cancer cells – cell-based, 24 h, human, pilot screen (AID 572;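 active means viability at or below 10% of carrier control in both of two separate runs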;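 further: compound exposure lasted between 18 and 24 h rather than exactly 24 h; 100% = carrier-treated control wells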); conditions: SK-BR-3 viability, CellTiter-Glo luminescence, at 10 µM, stronger effect = lower value
[4] = HUVEC growth inhibition – cell-based, human, primary screen (AID 575); conditions: HUVEC proliferation, CellTiter-Glo luminescence, 72 h; at 10 µM; stronger effect = lower value;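 further: 100% = median of untreated cell wells with 0.1% DMSO on each plate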
In short: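 system = HUVEC primary cells | amount = 1250 cells/well | buffer or medium = supplemented EBM, 2% fetal bovine serum | dosing = single-point 10 µM, DMSO 0.1% final | times = 72 h compound incubation | detection = CTG luminescence | read-out = % viability relative to median vehicle-well signal on each plate | control set = vehicle and MePR control wells | format = collagen-coated 384-well format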

[5] = H69AR cell proliferation blockers – human, duplicate replicates, primary screen (AID 580;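 active means viability at or under a set limit in both replicates, limit being median viability minus 3 SD, cut at about 48% in these data, passing the limit was not always enough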;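 further: 100% = mean luminescence of untreated wells and 0% = no signal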); conditions: H69AR lung tumor cells viability, ATP luminescence, 72 h; at 10 µM; stronger effect = lower value
[6] = MRP1 drug-resistance reversers in H69AR cells – cell-based, doxorubicin co-treatment, pilot screen (AID 601;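 active means viability loss from added drug above about 55%, and viability with drug at most 40%, in both replicates, limit read from the data, passing the limit was not always enough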); conditions: CellTiter-Glo, 72 h, at 10 µM; for differential viability (reversal): stronger effect = higher value
[7] = yeast transport mutant growth inhibition pilot in 384-well plates, post-Golgi transport modulator project (AID 636; in the data active means inhibition above about 31%); conditions: absorbance 615 nm, about 18 h, stronger effect = higher value
[8] = growth suppression of yeast trafficking mutant, preliminary HTS, modulators of trafficking downstream of Golgi apparatus project, 1536-format plate, OD 615 nm (AID 637; in the data active means inhibition above about 30%); conditions: yeast transport mutant growth, absorbance 615 nm, 18 h; stronger effect = higher value
[9] = H69AR cells + 2 uM doxorubicin, measured here: viability with 2 uM doxorubicin, stronger effect = lower value
[10] = H69AR cells, compound alone cytotoxicity

Sequence of Receptor tyrosine-protein kinase erbB-2 (Homo sapiens) (P04626 whole entry, looked up): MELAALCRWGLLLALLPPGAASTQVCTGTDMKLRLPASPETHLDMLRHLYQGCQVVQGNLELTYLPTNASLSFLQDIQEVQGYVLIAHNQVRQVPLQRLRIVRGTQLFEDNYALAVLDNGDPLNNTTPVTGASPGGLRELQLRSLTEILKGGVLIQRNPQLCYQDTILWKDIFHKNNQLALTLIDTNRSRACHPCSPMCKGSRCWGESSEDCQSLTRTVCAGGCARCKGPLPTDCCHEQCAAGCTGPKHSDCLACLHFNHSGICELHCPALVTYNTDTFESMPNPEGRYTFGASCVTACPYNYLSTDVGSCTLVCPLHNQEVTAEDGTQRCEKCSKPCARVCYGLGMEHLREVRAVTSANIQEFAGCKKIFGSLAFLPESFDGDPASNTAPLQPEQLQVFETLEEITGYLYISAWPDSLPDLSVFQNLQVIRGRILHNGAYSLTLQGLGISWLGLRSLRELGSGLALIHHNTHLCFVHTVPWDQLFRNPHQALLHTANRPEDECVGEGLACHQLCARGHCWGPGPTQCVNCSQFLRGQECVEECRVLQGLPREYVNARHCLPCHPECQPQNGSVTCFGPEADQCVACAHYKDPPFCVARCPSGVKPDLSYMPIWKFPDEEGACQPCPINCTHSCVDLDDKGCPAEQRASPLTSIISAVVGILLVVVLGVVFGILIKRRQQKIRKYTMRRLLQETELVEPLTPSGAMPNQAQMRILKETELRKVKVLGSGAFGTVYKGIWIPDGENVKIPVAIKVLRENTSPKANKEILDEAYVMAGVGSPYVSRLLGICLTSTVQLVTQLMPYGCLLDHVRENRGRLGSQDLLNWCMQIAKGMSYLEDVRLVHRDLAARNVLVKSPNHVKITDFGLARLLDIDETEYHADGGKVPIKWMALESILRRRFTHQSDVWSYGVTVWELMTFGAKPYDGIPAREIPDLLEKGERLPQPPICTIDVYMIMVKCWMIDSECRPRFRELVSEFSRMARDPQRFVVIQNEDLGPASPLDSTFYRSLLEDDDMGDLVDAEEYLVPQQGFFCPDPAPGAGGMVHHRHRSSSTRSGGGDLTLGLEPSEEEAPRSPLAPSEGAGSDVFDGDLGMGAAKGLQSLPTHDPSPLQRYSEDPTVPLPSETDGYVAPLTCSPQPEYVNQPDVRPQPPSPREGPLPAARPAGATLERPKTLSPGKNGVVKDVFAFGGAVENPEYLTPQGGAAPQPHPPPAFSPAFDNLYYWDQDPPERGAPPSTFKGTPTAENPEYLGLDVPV

| SMILES | viability [1] [%] | Her2 level [2] | viability [3] | viability [4] | viability [5] | differential viability (reversal) ([6]; H69AR cells + 2 uM doxorubicin) | viability [6, 9] [%] | viability [6, 10] [%] | inhibition [7] | inhibition [8] |
| --- | --- | --- | --- | --- | --- | --- | --- | --- | --- | --- |
| CCn1c(=O)cc(OCC(=O)NCCCN2CC(C)CC(C)C2)c2ccccc21 (stereo not given) | 101 | 81% (inactive) | 101% (inactive) | 81.3% (inactive) | 74.7% (inactive) | -0.8% (inactive) | 75.5 | 74.7 | -7.24% (inactive) | -2.55% (inactive) |
| COc1cc(C(=O)N2CCC(NC(=O)C(Cc3ccc(C)cc3)NC(C)=O)CC2)cc(OC)c1OC (stereo not given) | 92 | 86% (inactive) | 92% (inactive) | 97.8% (inactive) | 98% (inactive) | 7.71% (inactive) | 90.3 | 98 | -2.84% (inactive) | 0.16% (inactive) |
| CCn1cc(C(=O)N=c2sc3ccccc3n2C)c(=O)c2ccc(C)nc21 | 92.5 | 84.5% (inactive) | 92.5% (inactive) | 80.3% (inactive) | 95.7% (inactive) | 7.91% (inactive) | 87.8 | 95.7 | 1.41% (inactive) | -2.83% (inactive) |
| CC(C)C(=O)Nc1nnc(CCc2nnc(NC(=O)C(C)C)s2)s1 | 99 | 97% (inactive) | 99% (inactive) | 106% (inactive) | 93.6% (inactive) | 2.27% (inactive) | 91.3 | 93.6 | -4.61% (inactive) | 0.16% (inactive) |
| Cn1nnnc1SCc1cn2cccnc2n1 | 112 | 90.5% (inactive) | 112% (inactive) | 101% (inactive) | 89.3% (inactive) | -0.09% (inactive) | 89.4 | 89.3 | -5.33% (inactive) | -3.33% (inactive) |
| Cc1ccc(S(=O)(=O)N2CCN(C(=O)CN3C(=O)NC4(CCOc5ccccc54)C3=O)CC2)cc1 (stereo not given) | 98.5 | 108% (inactive) | 98.5% (inactive) | 102% (inactive) | 101% (inactive) | 1.57% (inactive) | 99.8 | 101 | 4.08% (inactive) | -1.09% (inactive) |
| Cc1cccc2sc(NC(=O)Cn3cccc3)nc12 | 87 | 93.5% (inactive) | 87% (inactive) | 107% (inactive) | 89.6% (inactive) | -8.27% (inactive) | 97.8 | 89.6 | -1.67% (inactive) | -1.83% (inactive) |
| COC(=O)c1ccc(Cl)c(NC(C)=O)c1 | 108 | 99.5% (inactive) | 108% (inactive) | 70.9% (inactive) | 97.2% (inactive) | 7.73% (inactive) | 89.5 | 97.2 | -1.17% (inactive) | -0.33% (inactive) |
| CCc1nnc(NC(=O)c2ccc(COc3ccccc3)o2)s1 | 97 | 104% (inactive) | 97% (inactive) | 77.9% (inactive) | 111% (inactive) | 2.33% (inactive) | 109 | 111 | -3.97% (inactive) | -4.6% (inactive) |
| O=c1cnnc(NCc2ccccc2)[nH]1 | 88.5 | 108% (inactive) | 88.5% (inactive) | 106% (inactive) | 103% (inactive) | 11.8% (inactive) | 91.5 | 103 | -5.79% (inactive) | -5.33% (inactive) |
| COC(=O)c1cc(OC)c(OC)cc1NC(=O)CCC1CCCC1 | 103 | 95% (inactive) | 103% (inactive) | 88.8% (inactive) | 102% (inactive) | -3.46% (inactive) | 106 | 102 | 0.39% (inactive) | 9.05% (inactive) |
| Cc1cc(N2CCN(c3ccccn3)CC2)n2nc(C)nc2n1 | 102 | 114% (inactive) | 102% (inactive) | 90.2% (inactive) | 87.4% (inactive) | -7.31% (inactive) | 94.7 | 87.4 | -4.23% (inactive) | -7% (inactive) |
| CSc1cccc(NC(=O)C2CCCN2S(=O)(=O)c2ccc3c(c2)CCC(=O)N3)c1 (stereo not given) | 93 | 93.5% (inactive) | 93% (inactive) | 94.7% (inactive) | 89% (inactive) | 0.435% (inactive) | 88.6 | 89 | -4.21% (inactive) | -8.73% (inactive) |
| COCCn1c(C)cc(C(=O)CSc2nc3ccccc3c(=O)[nH]2)c1C | 88.5 | 67% (inactive) | 88.5% (inactive) | 64.6% (inactive) | 80.9% (inactive) | -8.01% (inactive) | 88.9 | 80.9 | -5.47% (inactive) | -3.61% (inactive) |
| Cc1nnc(NCCc2ccccc2)n(N)c1=O | 107 | 104% (inactive) | 107% (inactive) | 120% (inactive) | 94.1% (inactive) | -3.7% (inactive) | 97.8 | 94.1 | -0.4% (inactive) | -9.03% (inactive) |
| N#Cc1c(NC(=O)c2ccc(Br)o2)n(-c2ccccc2)c2nc3ccccc3nc12 | 86.5 | 77% (inactive) | 86.5% (inactive) | 71.1% (inactive) | 85.2% (inactive) | -0.255% (inactive) | 85.5 | 85.2 | -5.73% (inactive) | 2.46% (inactive) |

| SMILES | viability [1] [%] | Her2 level [2] | viability [3] | viability [4] | viability [5] | differential viability (reversal) ([6]; H69AR cells + 2 uM doxorubicin) | viability [6, 9] [%] | viability [6, 10] [%] | inhibition [7] | inhibition [8] |
| --- | --- | --- | --- | --- | --- | --- | --- | --- | --- | --- |
| Cc1nc(N2CCC(C)CC2)c2c(C)c(C(=O)O)sc2n1 | 100 | 77% (inactive) | 100% (inactive) | 74.2% (inactive) | 84.9% (inactive) | 3.62% (inactive) | 81.3 | 84.9 | -4.74% (inactive) | -6.33% (inactive) |
| Cc1cccc(NC(=O)CCN2CCN(C/C=C/c3ccccc3)CC2)c1 | 87.5 | 84.5% (inactive) | 87.5% (inactive) | 66% (inactive) | 86.3% (inactive) | -9.71% (inactive) | 96.1 | 86.3 | -2.53% (inactive) | 3.23% (inactive) |
| CCOC(=O)N1CCN(c2cc(=O)n(-c3ccc(OCC)cc3)c(=O)[nH]2)CC1 | 106 | 100% (inactive) | 106% (inactive) | 104% (inactive) | 97.5% (inactive) | 6.84% (inactive) | 90.7 | 97.5 | -4.93% (inactive) | -1.97% (inactive) |
| Clc1ccc2nc(N3CCCCC3)[nH]c2c1 | 90.5 | 78.5% (inactive) | 90.5% (inactive) | 105% (inactive) | 91.9% (inactive) | 11.6% (inactive) | 80.3 | 91.9 | -7.84% (inactive) | 2.79% (inactive) |
| CC1CCCCC1NC(=O)CCCc1nc2ccccc2c(=O)[nH]1 (stereo not given) | 80.5 | 93.5% (inactive) | 80.5% (inactive) | 105% (inactive) | 110% (inactive) | 13.7% (inactive) | 96.2 | 110 | 0.27% (inactive) | 2.46% (inactive) |
| Cc1cccc2cc(CN(Cc3nnnn3Cc3ccccc3)C3CCCC3)c(=O)[nH]c12 | 85 | 72.5% (inactive) | 85% (inactive) | 89.3% (inactive) | 72.9% (inactive) | 31.2% (inactive) | 41.7 | 72.9 | -1.18% (inactive) | -4.55% (inactive) |
| COc1ccc(-c2nnc(-c3cccs3)o2)cc1OC | 75 | 110% (inactive) | 75% (inactive) | 92.7% (inactive) | 94.6% (inactive) | 1.17% (inactive) | 93.5 | 94.6 | -3.78% (inactive) | -3.93% (inactive) |
| Cc1c(/C(O)=C2/C(=O)C(=O)N(CCN3CCOCC3)C2c2cccnc2)cnn1-c1ccccc1 (stereo not given) | 85.5 | 108% (inactive) | 85.5% (inactive) | 110% (inactive) | 91.5% (inactive) | 9.19% (inactive) | 82.3 | 91.5 | 1.45% (inactive) | -1.09% (inactive) |
| CC(=O)N1CCN(c2ccc(N=Cc3c(O)n(Cc4ccccc4)c(=O)[nH]c3=O)cc2)CC1 | 89 | 87.5% (inactive) | 89% (inactive) | 83.5% (inactive) | 94.6% (inactive) | -3.64% (inactive) | 98.2 | 94.6 | -0.91% (inactive) | 0.95% (inactive) |
| CC(=O)N(C)C1(c2nnnn2CCOC(=O)Nc2ccc(Cl)cc2)CCCCC1 | 114 | 114% (inactive) | 114% (inactive) | 98.1% (inactive) | 104% (inactive) | 12.5% (inactive) | 91 | 104 | -1.45% (inactive) | -8.33% (inactive) |
| CCOc1cc(C)c(Cl)cc1S(=O)(=O)N(C)C | 106 | 90.5% (inactive) | 106% (inactive) | 103% (inactive) | 95.4% (inactive) | 8.76% (inactive) | 86.6 | 95.4 | -3.03% (inactive) | -2.1% (inactive) |
| O=C1OCCC1Sc1ncnc2sc3c(c12)CCC3 (stereo not given) | 95.5 | 84.5% (inactive) | 95.5% (inactive) | 97.6% (inactive) | 104% (inactive) | 11.8% (inactive) | 91.9 | 104 | -4.67% (inactive) | -0.32% (inactive) |
| NC(=O)C1(N2CCCCC2)CCN(C2CC(=O)N(Cc3cccs3)C2=O)CC1 (stereo not given) | 112 | 103% (inactive) | 112% (inactive) | 101% (inactive) | 98% (inactive) | 6.76% (inactive) | 91.3 | 98 | -4.74% (inactive) | -0.48% (inactive) |
| Cc1ccc(-c2c3c(=O)n(C)c(=O)n(C)c3cn2CCCN2CCOCC2)cc1 | 144 | 102% (inactive) | 144% (inactive) | 103% (inactive) | 77.8% (inactive) | -4.19% (inactive) | 82 | 77.8 | -7.5% (inactive) | -0.95% (inactive) |
| CC(Sc1nc(-c2ccccc2)cc(C(F)(F)F)n1)C(=O)N1CCC(C(N)=O)CC1 (stereo not given) | 100 | 87.5% (inactive) | 100% (inactive) | 85.6% (inactive) | 91.1% (inactive) | -1.27% (inactive) | 92.3 | 91.1 | -0.91% (inactive) | 11% (inactive) |
| COC(=O)[C@H](C)NC(=O)NCc1ccc(F)cc1 | 102 | 95% (inactive) | 102% (inactive) | 102% (inactive) | 95.3% (inactive) | -8.8% (inactive) | 104 | 95.3 | -2.21% (inactive) | -1.43% (inactive) |
